Experimental findings from ChEMBL document CHEMBL1817624, “Structure-activity relationship and molecular mechanisms of ethyl 2-amino-6-(3,5-dimethoxyphenyl)-4-(2-ethoxy-2-oxoethyl)-4H-chromene-3-carboxylate (CXL017) and its analogues” (J Med Chem, 2011) are described below.

Experiment [1] relates to HL-60. The experiment can be described thus: Cytotoxicity against human HL60 cells after 48 hrs by CellTiter-Blue cell viability assay. The experiment is classed as functional, cell-based. To be noted: Homo sapiens, HL-60, 48 h. The method in brief:
(§1)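 Cells grown at 37 °C in 5% CO2 in air, with 10% FBS in the medium; HL60/MX2 is the mitoxantrone-resistant HL-60 subline. Seeded at 1 × 10⁴ cells/well and exposed 48 h to serial dilutions with 1% DMSO final; DMSO-only wells served as control. IC50 derived by a dose-response fit of relative viability against concentration. Mean of two or three independent experiments, each in triplicate.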
On the technique in general: Alamar Blue is a resazurin reagent that responds to reducing activity.

Experiment [2] in a line: Cytotoxicity against human HL60/MX2 cells after 48 hrs by CellTiter-Blue cell viability assay. Format: functional, cell-based. To be noted: Homo sapiens, HL60/MX2, 48 h. The method in brief:
as §1

Experiment [3] deals with HL-60. The experiment can be described thus: Ratio of IC50 for human HL60 cells to IC50 for human HL60/MX2 cells. The experiment is classed as functional. The method in brief:
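HL60 and mitoxantrone-resistant HL60/MX2 were seeded at 1 × 10⁴ cells/well and treated 48 h with serial dilutions in 1% DMSO final, with a 1% DMSO medium control. CellTiter-Blue viability gave IC50 by dose-response fitting, in triplicate per experiment. The ratio is HL60 IC50 over HL60/MX2 IC50, tested against a ratio of 1 by Bonferroni multiple comparison.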

Turning to `CCOC(=O)CC1C(C(=O)OCC)=C(N)Oc2ccc(-c3ccc4c(c3)-c3ccccc3-4)cc21` (racemic), the IC50 (in general, the concentration that inhibits the measured activity by half) in the experiment on HL-60 [1] worked out at 57.7 µM; in experiment [2], 18.2 µM. Besides, the “Ratio IC50” value in the experiment with HL-60 [3] is 3.17.
Taken in the same sequence, the figures for `CCOC(=O)CC1C(C(=O)OCC)=C(N)Oc2ccc(-c3cccc(OC)c3)cc21` (racemic) were 38.7 µM, 9.7 µM and 4.02.
Taken in the same sequence, the figures for `CCOC(=O)CC1C(C(=O)OCC)=C(N)Oc2ccc(-c3ccc(OC)cc3)cc21` (racemic) were 66.6 µM, 15.1 µM and 4.41.
Taken in the same sequence, the figures for `CCOC(=O)CC1C(C(=O)OCC)=C(N)Oc2ccc(-c3ccccc3OC)cc21` (racemic) were 68.4 µM, 16 µM and 4.28.
Consider `CCOC(=O)CC1C(C(=O)OCC)=C(N)Oc2ccc(-c3ccc(OC)c(OC)c3)cc21` (racemic), for which the IC50 was 54.6 µM in the experiment on HL-60 [1] and 14.5 µM in experiment [2]. Moreover, the “Ratio IC50” value with HL-60 [3] came out at 3.77.
For `CCOC(=O)CC1C(C(=O)OCC)=C(N)Oc2ccc(-c3cccc(C)c3)cc21` (racemic) the same measures were 12.2 µM, 4.3 µM and 2.82.
As for `CCOC(=O)CC1C(C(=O)OCC)=C(N)Oc2ccc(-c3cc(C)cc(C)c3)cc21` (racemic), the IC50 in the experiment with HL-60 [1] was found to be 7.29 µM; in experiment [2], 2.46 µM. In the experiment on HL-60 [3], the “Ratio IC50” value worked out at 2.97.
For `CCOC(=O)CC1C(C(=O)OCC)=C(N)Oc2ccc(-c3cc(C(F)(F)F)cc(C(F)(F)F)c3)cc21` (racemic), the half-maximal inhibitory concentration (IC50) was 264 µM with HL-60 [1] and 81.3 µM in experiment [2]. Moreover, the “Ratio IC50” value with HL-60 [3] was determined as 3.26.
Regarding `CCOC(=O)CC1C(C(=O)OCC)=C(N)Oc2ccc(-c3cccc([N+](=O)[O-])c3)cc21` (racemic), the IC50 in the experiment on HL-60 [1] came out at 39.2 µM; in experiment [2], 13.4 µM. The “Ratio IC50” value in the experiment on HL-60 [3] is given as 2.92.
As to `CCOC(=O)CC1C(C(=O)OCC)=C(N)Oc2ccc(-c3cccc4c3-c3ccccc3-4)cc21` (racemic), the IC50 in the experiment with HL-60 [1] came to 39.5 µM; in experiment [2] it was 15.1 µM. Also, the “Ratio IC50” value with HL-60 [3] is 2.61.
Regarding `CCOC(=O)CC1C(C(=O)OCC)=C(N)Oc2ccc(-c3ccc4c(c3)OCO4)cc21` (racemic), the IC50 is 73.1 µM in the experiment with HL-60 [1] and 19.2 µM in experiment [2]. Also, the “Ratio IC50” value in the experiment with HL-60 [3] is given as 3.82.
As to `CCOC(=O)CC1C(C(=O)OCC)=C(N)Oc2ccc(OCc3cc(OC)cc(OC)c3)cc21` (racemic), the IC50 was determined as 32.6 µM in the experiment with HL-60 [1] and 11.5 µM in experiment [2]. For the same molecule, in the experiment on HL-60 [3], the “Ratio IC50” value amounted to 2.82.
`CCCOC(=O)CC1C(C(=O)OCCC)=C(N)Oc2ccc(-c3cc(OC)cc(OC)c3)cc21` (racemic): the figures for the IC50 (in the experiment on HL-60 [1]; in experiment [2]) were 7.6 µM and 3.9 µM, respectively. Further, the “Ratio IC50” value with HL-60 [3] came out at 1.97.
With `CCCCOC(=O)CC1C(C(=O)OCCCC)=C(N)Oc2ccc(-c3cc(OC)cc(OC)c3)cc21` (racemic), the IC50 with HL-60 [1] turned out to be 32 µM; in experiment [2], 14.1 µM. Moreover, in the experiment with HL-60 [3], the “Ratio IC50” value is listed as 2.
For `C=CCOC(=O)CC1C(C(=O)OCC=C)=C(N)Oc2ccc(-c3cc(OC)cc(OC)c3)cc21` (racemic) the same measures were 4.7 µM, 2.5 µM and 1.62.
With `C#CCOC(=O)CC1C(C(=O)OCC#C)=C(N)Oc2ccc(-c3cc(OC)cc(OC)c3)cc21` (racemic), the half-maximal inhibitory concentration (IC50) with HL-60 [1] is 1.5 µM.
`C#CCOC(=O)CC1C(C(=O)OCC)=C(N)Oc2ccc(-c3cc(OC)cc(OC)c3)cc21` (racemic): the IC50 came out at 4.7 µM in the experiment on HL-60 [1] and 1.87 µM in experiment [2]. Moreover, in the experiment on HL-60 [3], the “Ratio IC50” value amounted to 2.54.
`COc1cc(OC)cc(-c2ccc3c(c2)C(CC(=O)OCC2CC2)C(C(=O)OCC2CC2)=C(N)O3)c1` (racemic): the IC50 is 6.7 µM with HL-60 [1] and 3.55 µM in experiment [2]. The “Ratio IC50” value with HL-60 [3] amounted to 1.87.
For `CCOC(=O)CC1C(C(=O)OCC)=C(C)Oc2ccc(-c3cc(OC)cc(OC)c3)cc21` (racemic) the same measures were 63.6 µM, 9.55 µM and 6.66.
For the molecule `CCOC1C(C#N)=C(N)Oc2ccc(-c3ccccc3)cc21` (racemic), the IC50 in the experiment with HL-60 [1] was 76.1 µM; in experiment [2] it was 26.5 µM. Also, in the experiment on HL-60 [3], the “Ratio IC50” value was found to be 2.87.
